Reference: the M2OR odorant receptor database

Tests used:
Conditions in all cases: stereoisomer not certain
UniProt A2ATE5 = target: T1, UniProt A2ATE5
T1 sequence (whole entry): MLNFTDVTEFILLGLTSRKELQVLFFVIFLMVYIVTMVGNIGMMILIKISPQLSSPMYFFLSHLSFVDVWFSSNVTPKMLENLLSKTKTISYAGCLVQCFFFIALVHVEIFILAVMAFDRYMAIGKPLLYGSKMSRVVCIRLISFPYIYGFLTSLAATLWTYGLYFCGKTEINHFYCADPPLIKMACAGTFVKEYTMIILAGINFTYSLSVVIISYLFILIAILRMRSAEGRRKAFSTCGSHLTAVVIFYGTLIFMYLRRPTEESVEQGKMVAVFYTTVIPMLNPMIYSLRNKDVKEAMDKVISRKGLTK
Summary of the method: (§1)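 Whether a receptor–molecule pair is responsive (active) rests on the original authors' judgment that its measured signal was statistically different from baseline. Pairs without that judgment are non-responsive (inactive). Sources used varied assay methods, commonly transient luciferase assays in mammalian cell lines.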

UniProt A2AVB0 = target: T2, UniProt A2AVB0
T2 sequence (whole entry): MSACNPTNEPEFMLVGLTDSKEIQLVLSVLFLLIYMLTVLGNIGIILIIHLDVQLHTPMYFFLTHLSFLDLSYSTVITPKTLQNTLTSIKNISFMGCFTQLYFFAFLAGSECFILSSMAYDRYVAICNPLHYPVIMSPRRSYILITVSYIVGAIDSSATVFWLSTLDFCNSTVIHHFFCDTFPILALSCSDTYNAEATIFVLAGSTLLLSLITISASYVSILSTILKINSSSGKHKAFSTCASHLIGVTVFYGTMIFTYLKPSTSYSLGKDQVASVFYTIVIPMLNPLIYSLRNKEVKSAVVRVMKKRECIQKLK
Summary of the method: as §1

UniProt A2AVB5 = target: T3, UniProt A2AVB5
T3 sequence (whole entry): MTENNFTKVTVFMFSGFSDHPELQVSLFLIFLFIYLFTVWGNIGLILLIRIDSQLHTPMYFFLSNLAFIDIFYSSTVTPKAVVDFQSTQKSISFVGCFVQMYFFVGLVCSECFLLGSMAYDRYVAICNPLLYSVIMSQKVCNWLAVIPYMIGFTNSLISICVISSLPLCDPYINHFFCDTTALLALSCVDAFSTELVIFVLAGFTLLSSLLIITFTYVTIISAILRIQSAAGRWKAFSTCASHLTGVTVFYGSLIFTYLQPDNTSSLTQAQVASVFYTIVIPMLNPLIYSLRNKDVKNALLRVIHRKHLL
Summary of the method: as §1

UniProt B2RVX8 = target: T4, UniProt B2RVX8
T4 sequence (whole entry): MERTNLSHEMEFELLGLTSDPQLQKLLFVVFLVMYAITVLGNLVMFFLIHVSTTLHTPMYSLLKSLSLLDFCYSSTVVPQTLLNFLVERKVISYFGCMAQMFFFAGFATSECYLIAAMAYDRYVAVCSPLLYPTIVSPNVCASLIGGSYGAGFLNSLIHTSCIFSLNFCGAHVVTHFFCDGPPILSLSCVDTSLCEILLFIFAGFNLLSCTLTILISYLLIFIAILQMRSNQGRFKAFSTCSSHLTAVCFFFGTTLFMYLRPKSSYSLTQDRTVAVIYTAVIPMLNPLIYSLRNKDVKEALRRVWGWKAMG
Summary of the method: as §1

UniProt E9PVX1 = target: T5, UniProt E9PVX1
T5 sequence (whole entry): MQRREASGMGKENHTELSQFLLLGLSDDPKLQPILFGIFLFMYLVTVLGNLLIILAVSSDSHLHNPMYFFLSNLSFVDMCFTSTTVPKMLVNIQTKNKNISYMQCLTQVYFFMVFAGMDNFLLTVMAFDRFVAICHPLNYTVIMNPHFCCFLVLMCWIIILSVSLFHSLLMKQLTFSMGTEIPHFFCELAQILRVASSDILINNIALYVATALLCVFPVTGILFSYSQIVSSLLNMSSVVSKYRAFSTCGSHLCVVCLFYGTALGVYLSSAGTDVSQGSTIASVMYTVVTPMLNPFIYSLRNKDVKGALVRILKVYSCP
Summary of the method: as §1

UniProt E9PZ66 = target: T6, UniProt E9PZ66
T6 sequence (whole entry): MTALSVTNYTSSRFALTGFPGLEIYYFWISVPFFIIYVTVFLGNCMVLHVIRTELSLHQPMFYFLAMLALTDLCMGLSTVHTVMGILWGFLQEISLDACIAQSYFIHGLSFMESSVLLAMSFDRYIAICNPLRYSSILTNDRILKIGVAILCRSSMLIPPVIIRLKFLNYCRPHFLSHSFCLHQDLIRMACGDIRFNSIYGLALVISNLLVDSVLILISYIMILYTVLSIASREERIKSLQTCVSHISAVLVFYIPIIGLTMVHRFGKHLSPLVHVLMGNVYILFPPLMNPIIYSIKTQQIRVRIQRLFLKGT
Summary of the method: as §1

UniProt E9Q4X7 = target: T7, UniProt E9Q4X7
T7 sequence (whole entry): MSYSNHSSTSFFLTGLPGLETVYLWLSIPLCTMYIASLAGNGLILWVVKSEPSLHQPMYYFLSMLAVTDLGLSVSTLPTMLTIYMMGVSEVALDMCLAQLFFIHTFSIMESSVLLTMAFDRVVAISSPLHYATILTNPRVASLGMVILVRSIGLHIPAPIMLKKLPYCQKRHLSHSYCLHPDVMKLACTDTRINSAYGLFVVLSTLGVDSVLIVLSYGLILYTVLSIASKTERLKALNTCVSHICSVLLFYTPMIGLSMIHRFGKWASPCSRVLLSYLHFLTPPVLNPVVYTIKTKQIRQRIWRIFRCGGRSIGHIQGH
Summary of the method: as §1

UniProt E9Q546 = target: T8, UniProt E9Q546
T8 sequence (whole entry): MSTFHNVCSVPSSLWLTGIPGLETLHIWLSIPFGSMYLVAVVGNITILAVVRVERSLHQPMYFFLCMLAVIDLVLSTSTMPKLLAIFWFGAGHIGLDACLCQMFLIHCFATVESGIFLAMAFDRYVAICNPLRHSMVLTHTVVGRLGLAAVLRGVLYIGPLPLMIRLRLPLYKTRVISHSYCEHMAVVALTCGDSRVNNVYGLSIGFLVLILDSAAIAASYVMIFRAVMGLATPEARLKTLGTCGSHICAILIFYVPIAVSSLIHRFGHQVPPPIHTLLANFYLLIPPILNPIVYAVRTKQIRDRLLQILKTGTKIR
Summary of the method: as §1

UniProt E9Q6Z7 = target: T9, UniProt E9Q6Z7
T9 sequence (whole entry): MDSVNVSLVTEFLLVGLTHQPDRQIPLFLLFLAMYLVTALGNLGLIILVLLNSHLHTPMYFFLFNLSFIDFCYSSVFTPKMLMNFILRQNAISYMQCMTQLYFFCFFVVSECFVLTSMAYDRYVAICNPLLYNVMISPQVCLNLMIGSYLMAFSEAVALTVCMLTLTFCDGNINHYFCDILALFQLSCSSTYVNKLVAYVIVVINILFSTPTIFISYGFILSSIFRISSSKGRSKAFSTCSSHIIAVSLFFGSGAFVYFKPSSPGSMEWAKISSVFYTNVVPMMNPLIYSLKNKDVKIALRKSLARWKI
Summary of the method: as §1

UniProt K7N609 = target: T10, UniProt K7N609
T10 sequence (whole entry): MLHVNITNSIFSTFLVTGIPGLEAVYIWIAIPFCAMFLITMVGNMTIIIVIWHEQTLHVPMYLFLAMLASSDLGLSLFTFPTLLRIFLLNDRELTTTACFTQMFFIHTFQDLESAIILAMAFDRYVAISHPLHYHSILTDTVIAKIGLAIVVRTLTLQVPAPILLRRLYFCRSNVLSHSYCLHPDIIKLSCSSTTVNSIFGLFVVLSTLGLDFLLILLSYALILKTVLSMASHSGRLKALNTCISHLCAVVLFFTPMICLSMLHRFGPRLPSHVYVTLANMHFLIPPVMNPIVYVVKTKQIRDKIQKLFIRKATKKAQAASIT
Summary of the method: as §1

UniProt A2AVA9 = target: UniProt A2AVA9
Summary of the method: as §1

UniProt A2AVC3 = target: UniProt A2AVC3
Summary of the method: as §1

UniProt E9PXH6 = target: UniProt E9PXH6
Summary of the method: as §1

UniProt E9Q891 = target: UniProt E9Q891
Summary of the method: as §1

UniProt K7N5T5 = target: UniProt K7N5T5
Summary of the method: as §1

Measured: odorant receptor agonist call;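 further: active if original authors judged signal statistically different from baseline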

Sequence of UniProt E9PXH6 (E9PXH6 as listed by the source): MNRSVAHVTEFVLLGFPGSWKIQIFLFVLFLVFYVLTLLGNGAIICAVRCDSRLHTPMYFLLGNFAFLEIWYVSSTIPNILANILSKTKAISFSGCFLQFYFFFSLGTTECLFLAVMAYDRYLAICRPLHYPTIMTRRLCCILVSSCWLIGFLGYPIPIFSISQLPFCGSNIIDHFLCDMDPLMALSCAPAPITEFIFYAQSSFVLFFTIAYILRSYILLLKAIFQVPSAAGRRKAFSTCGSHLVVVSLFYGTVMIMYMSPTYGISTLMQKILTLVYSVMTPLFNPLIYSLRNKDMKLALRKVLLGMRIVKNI
Sequence of UniProt K7N5T5 (K7N5T5 as listed by the source): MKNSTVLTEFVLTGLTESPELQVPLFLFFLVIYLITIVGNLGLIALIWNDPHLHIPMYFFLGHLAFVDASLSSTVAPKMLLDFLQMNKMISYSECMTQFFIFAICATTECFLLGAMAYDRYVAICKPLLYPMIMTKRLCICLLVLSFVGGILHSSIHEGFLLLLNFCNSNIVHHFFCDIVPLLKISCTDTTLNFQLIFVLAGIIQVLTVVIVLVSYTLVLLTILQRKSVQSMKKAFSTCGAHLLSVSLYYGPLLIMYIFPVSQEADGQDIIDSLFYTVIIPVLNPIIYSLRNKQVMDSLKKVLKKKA
Sequence of UniProt A2AVA9 (A2AVA9 as listed by the source): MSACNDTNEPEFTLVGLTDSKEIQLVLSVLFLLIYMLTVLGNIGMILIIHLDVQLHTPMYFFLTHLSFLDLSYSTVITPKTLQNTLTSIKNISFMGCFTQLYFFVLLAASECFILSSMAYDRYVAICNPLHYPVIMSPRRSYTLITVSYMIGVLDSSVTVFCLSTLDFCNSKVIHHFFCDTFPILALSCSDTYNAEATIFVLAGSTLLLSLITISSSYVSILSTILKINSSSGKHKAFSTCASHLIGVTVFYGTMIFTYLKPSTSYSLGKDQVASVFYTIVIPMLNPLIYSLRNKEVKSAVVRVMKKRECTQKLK
Sequence of UniProt E9Q891 (E9Q891 as listed by the source): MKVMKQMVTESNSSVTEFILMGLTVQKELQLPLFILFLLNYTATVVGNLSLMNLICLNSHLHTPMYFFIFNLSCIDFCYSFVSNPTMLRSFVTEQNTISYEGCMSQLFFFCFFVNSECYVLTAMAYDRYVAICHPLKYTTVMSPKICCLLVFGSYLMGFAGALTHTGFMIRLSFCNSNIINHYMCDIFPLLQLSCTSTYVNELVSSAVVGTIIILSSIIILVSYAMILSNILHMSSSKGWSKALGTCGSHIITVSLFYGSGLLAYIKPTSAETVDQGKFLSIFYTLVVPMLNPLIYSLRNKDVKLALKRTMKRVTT
Sequence of UniProt A2AVC3 (A2AVC3 as listed by the source): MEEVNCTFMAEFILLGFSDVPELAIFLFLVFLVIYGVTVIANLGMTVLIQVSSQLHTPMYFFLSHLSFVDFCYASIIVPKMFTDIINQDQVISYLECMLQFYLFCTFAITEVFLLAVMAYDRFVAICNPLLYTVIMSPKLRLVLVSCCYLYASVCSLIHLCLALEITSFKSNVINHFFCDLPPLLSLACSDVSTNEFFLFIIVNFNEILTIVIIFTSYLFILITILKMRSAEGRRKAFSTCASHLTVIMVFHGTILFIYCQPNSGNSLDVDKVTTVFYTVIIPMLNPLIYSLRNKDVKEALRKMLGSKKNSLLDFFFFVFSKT

CCCCCCC(C)=O
not listed: UniProt A2AVA9 | UniProt A2AVC3 | UniProt E9PXH6 | UniProt E9Q891 | UniProt K7N5T5
inactive: all other assays above

CC(=O)OCC=C(C)C
not listed: UniProt A2AVA9 | UniProt A2AVC3 | UniProt E9PXH6 | UniProt E9Q891 | UniProt K7N5T5
inactive: all other assays above

CCCC(=O)C(C)=O
not listed: UniProt A2AVA9 | UniProt A2AVC3 | UniProt E9PXH6 | UniProt E9Q891 | UniProt K7N5T5
inactive: all other assays above

CC(C)=CCCC(C)CCO (stereo not given)
not listed: UniProt A2AVA9 | UniProt A2AVC3 | UniProt E9PXH6 | UniProt E9Q891 | UniProt K7N5T5
inactive: all other assays above

CCCCCOC(=O)CCCCC
not listed: UniProt A2AVA9 | UniProt A2AVC3 | UniProt E9PXH6 | UniProt E9Q891 | UniProt K7N5T5
inactive: all other assays above

O=C1CCOc2ccccc21
active: UniProt A2AVA9 | UniProt A2AVB5 | UniProt E9PXH6 | UniProt E9Q891
inactive: all other assays above

CCCCCC(=O)CC
not listed: UniProt A2AVA9 | UniProt A2AVC3 | UniProt E9PXH6 | UniProt E9Q891 | UniProt K7N5T5
inactive: all other assays above

CC(=O)Oc1ccccc1
not listed: UniProt A2AVA9 | UniProt A2AVC3 | UniProt E9PXH6 | UniProt E9Q891 | UniProt K7N5T5
inactive: all other assays above

CCCCC(=O)CC
not listed: UniProt A2AVA9 | UniProt A2AVC3 | UniProt E9PXH6 | UniProt E9Q891 | UniProt K7N5T5
inactive: all other assays above

C=CCOC(=O)CCCCCC
not listed: UniProt A2AVA9 | UniProt A2AVC3 | UniProt E9PXH6 | UniProt E9Q891 | UniProt K7N5T5
inactive: all other assays above

COc1cc(C(=O)O)ccc1O
active: UniProt E9Q4X7 | UniProt K7N609
not listed: UniProt A2AVA9 | UniProt A2AVC3 | UniProt E9PXH6 | UniProt E9Q891 | UniProt K7N5T5
inactive: all other assays above

CCCCCCCCCS
not listed: UniProt A2AVA9 | UniProt A2AVC3 | UniProt E9PXH6 | UniProt E9Q891 | UniProt K7N5T5
inactive: all other assays above
